The test system of test [1] is Cricetinae gen. sp. Nature of the test: In vivo for cholesterol absorption inhibitory activity using 7-day cholesterol-fed hamster model (expressed as percent change in cholesteryl esters at 50 mg/kg/day). It counts as functional, Cricetulus griseus. The gist of the method:
(§1)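 Hamsters were fed a high-cholesterol diet for 7 days and gavaged once daily with compound in 0.2 mL corn oil. On the last day, animals were sacrificed and hepatic and serum lipids were determined. Results are given as percent change in hepatic cholesteryl ester or serum cholesterol concentration versus diet-fed controls gavaged with corn oil without drug.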

Test [2] concerns Cricetinae gen. sp. Nature of the test: In vivo cholesterol absorption inhibitory activity using 7-day cholesterol-fed hamster model (expressed as percent change in serum cholesterol at 50 mg/kg/day). It counts as functional, Cricetulus griseus. The procedure, abridged: as §1

As for `COc1ccc([C@@H]2[C@@H](CCCc3ccccc3)C(=O)N2C2CC2)cc1`, the Change was -61% in the test with Cricetinae gen. sp. [1] and -20% in the test on Cricetinae gen. sp. [2].
In the case of `O=C1[C@H](CCCc2ccccc2)[C@@H](c2ccc(O)cc2)N1c1ccc(O)cc1`, the Change in the test on Cricetinae gen. sp. [1] is given as -90%; with Cricetinae gen. sp. [2], -35%.
The matching figures for `COc1ccc([C@H]2N(c3ccc(OC)cc3)C(=O)[C@]2(Cc2ccccc2)c2ccccc2)cc1`: -15% and 23%.
Turning to `COc1ccc([C@@H]2[C@@H](CCCc3ccccc3)C(=O)N2C2CCCCC2)cc1`, the Change in the test with Cricetinae gen. sp. [1] and with Cricetinae gen. sp. [2] was 0% throughout.
In the case of `COc1ccc(N2C(=O)[C@H](CCCc3ccccc3)[C@H]2c2ccc(NC(C)=O)cc2)cc1`, the Change is reported as -26% in the test with Cricetinae gen. sp. [1] and -4% in the test on Cricetinae gen. sp. [2].
As to `COc1ccc(CN2C(=O)[C@H](CCCc3ccccc3)[C@H]2c2ccc(OC)cc2)cc1`, the Change in the test with Cricetinae gen. sp. [1] was -26%; in the test on Cricetinae gen. sp. [2] it was 0%.
The matching figures for `CCOc1ccc(N2C(=O)[C@H](CCCc3ccccc3)[C@H]2c2ccc(OC)cc2)cc1`: -96% and -57%.
`COc1ccc(N[C@H](c2ccc(OC)cc2)[C@@H](CCCc2ccccc2)C(=O)O)cc1`: the Change in the test on Cricetinae gen. sp. [1] is on record as 0%; in the test with Cricetinae gen. sp. [2], -8%.
The matching figures for `C=CCOc1ccc(N2C(=O)[C@H](CCCc3ccccc3)[C@H]2c2ccc(OC)cc2)cc1`: -90% and -44%.
Take `CCCCOc1ccc([C@@H]2[C@H](CCCc3ccccc3)C(=O)N2c2ccc(OC)cc2)cc1`: the results for the Change in the test on Cricetinae gen. sp. [1] and in the test on Cricetinae gen. sp. [2] were -70% and -15%, respectively.
As for `COc1ccc(N2C(=O)[C@H](CCCc3ccccc3)[C@H]2c2ccc(OC)cc2OC)cc1`, the values for the Change with Cricetinae gen. sp. [1] and with Cricetinae gen. sp. [2] were -78% and -26%, respectively.
For the molecule `COc1ccc([C@@H]2[C@@H](CCCc3ccccc3)C(=O)N2c2cccc(N)c2)cc1`, the Change is reported as -54% in the test with Cricetinae gen. sp. [1] and -25% with Cricetinae gen. sp. [2].
With `CCCOc1ccc([C@@H]2[C@@H](CCCc3ccccc3)C(=O)N2c2ccc(OC)cc2)cc1`, the results for the Change in the test on Cricetinae gen. sp. [1] and with Cricetinae gen. sp. [2] were -95% and -40%, respectively.
Turning to `COc1ccc([C@@H]2[C@@H](CCCC3CCCCC3)C(=O)N2c2ccc(OC)cc2)cc1`, the figures for the Change in the test with Cricetinae gen. sp. [1] and in the test on Cricetinae gen. sp. [2] were -47% and -23%, respectively.
`CC[C@H]1C(=O)N(c2ccc(OC)cc2)[C@@H]1c1ccc(OC)cc1`: the Change in the test on Cricetinae gen. sp. [1] and with Cricetinae gen. sp. [2] was 0% throughout.
Regarding `COc1ccc(N2C(=O)C(CCCc3ccccc3)[C@]2(c2ccc(OC)cc2)C(F)(F)F)cc1` (stereo partly drawn), the Change in the test on Cricetinae gen. sp. [1] is reported as -11%; in the test with Cricetinae gen. sp. [2] it was 0%.
Regarding `COc1ccc(N2C(=O)C(CCCc3ccccc3)C2(c2ccc(OC)cc2)c2ccc(OC)cc2)cc1` (stereo not drawn), the figures for the Change with Cricetinae gen. sp. [1] and in the test with Cricetinae gen. sp. [2] were 0% and -9%, respectively.
In the case of `COc1ccc([C@H]2N(c3ccc(OC)cc3)C(=O)[C@]2(C)CCCc2ccccc2)cc1`, the results for the Change in the test on Cricetinae gen. sp. [1] and in the test with Cricetinae gen. sp. [2] were 21% and 0%, respectively.
`COc1ccc([C@@H]2[C@@H](CCCc3ccccc3)C(=O)N2c2ccc3c(c2)OCO3)cc1`: the results for the Change in the test on Cricetinae gen. sp. [1] and with Cricetinae gen. sp. [2] were -52% and -19%, respectively.
The like results for `CCN(CC)c1ccc(N2C(=O)[C@H](CCCc3ccccc3)[C@H]2c2ccc(OC)cc2)cc1` were, in that order, -95% and -51%.
On to `COc1ccc(N2C(=O)[C@H](CCCc3ccccc3)[C@H]2c2ccc([S+](C)[O-])cc2)cc1` (stereo partly drawn), for which the Change was -32% in the test with Cricetinae gen. sp. [1] and -17% with Cricetinae gen. sp. [2].
With `COc1ccc(N2C(=O)[C@@H](CCCc3ccccc3)[C@H]2c2ccc(OC(C)C)cc2)cc1`, the Change in the test with Cricetinae gen. sp. [1] is -78%; in the test with Cricetinae gen. sp. [2] it was -28%.
`CC[C@@]1(CCCc2ccccc2)C(=O)N(c2ccc(OC)cc2)[C@@H]1c1ccccc1`: the Change in the test on Cricetinae gen. sp. [1] and with Cricetinae gen. sp. [2] was 0% each time.
Turning to `COc1ccc([C@@H]2[C@H](CCCCCc3ccccc3)C(=O)N2c2ccc(OC)cc2)cc1`, the Change is on record as -70% in the test on Cricetinae gen. sp. [1] and -24% in the test with Cricetinae gen. sp. [2].
On to `COc1ccc(N2C(=O)[C@H](CCCc3ccccc3)[C@H]2c2ccc(N(C)C)cc2)cc1`, for which the figures for the Change in the test with Cricetinae gen. sp. [1] and in the test on Cricetinae gen. sp. [2] were -60% and -29%, respectively.
The matching figures for `COc1ccc([C@@H]2[C@@H](CCCc3ccccc3)C(=O)N2c2cc(F)cc(F)c2)cc1`: -93% and -52%.
Take `COc1ccc([C@@H]2[C@@H](CCCc3ccccc3)C(=O)N2c2ccc(OC)cc2)cc1` [SCH-48461]: the Change is -77.5% with Cricetinae gen. sp. [1] and -29% in the test on Cricetinae gen. sp. [2].
Regarding `COc1ccc([C@@H]2[C@@H](CCCc3ccccc3)C(=O)N2c2ccc([S+](C)[O-])cc2)cc1` (stereo partly drawn), the Change in the test with Cricetinae gen. sp. [1] is recorded as 0%; in the test on Cricetinae gen. sp. [2], -11%.
Take `COc1ccc([C@@H]2[C@@H](CCCc3ccccc3)C(=O)N2c2ccc(C)cc2)cc1`: the Change in the test on Cricetinae gen. sp. [1] was -90%; in the test with Cricetinae gen. sp. [2], -38%.
Regarding `COc1ccc(N2C(=O)[C@H](CCCc3ccccc3)[C@H]2c2ccc(OCc3ccccc3)cc2)cc1`, the Change is -48% in the test on Cricetinae gen. sp. [1] and -15% in the test with Cricetinae gen. sp. [2].
`COc1ccc([C@@H]2[C@@H](CCc3ccccc3)C(=O)N2c2ccc(OC)cc2)cc1`: the Change in the test on Cricetinae gen. sp. [1] and with Cricetinae gen. sp. [2] was 0% in each case.
As for `COc1ccc([C@@H]2[C@@H](CCCc3ccccc3)C(=O)N2c2ccccc2OC)cc1`, the Change in the test with Cricetinae gen. sp. [1] was -87%; in the test on Cricetinae gen. sp. [2], -49%.
The like results for `COc1ccc(N2C(=O)[C@H](CCCc3ccccc3)[C@H]2c2ccc(NS(C)(=O)=O)cc2)cc1` were, in that order, -46% and -8%.
Take `COc1ccc([C@@H]2[C@@H](CCCc3ccccc3)C(=O)N2Cc2ccccc2)cc1`: the results for the Change with Cricetinae gen. sp. [1] and with Cricetinae gen. sp. [2] were 16% and 0%, respectively.
In the case of `COc1ccc(N2C(=O)[C@@H](CCCc3ccccc3)[C@H]2c2ccc(OC)c(OC)c2)cc1`, the Change with Cricetinae gen. sp. [1] and in the test on Cricetinae gen. sp. [2] was 0% throughout.
As to `COc1ccc([C@@H]2[C@@H](CCCc3ccccc3)C(=S)N2c2ccc(OC)cc2)cc1`, the Change is -23% in the test on Cricetinae gen. sp. [1] and 0% in the test with Cricetinae gen. sp. [2].
On to `CCCCOc1ccc([C@@H]2[C@@H](CCCc3ccccc3)C(=O)N2c2ccc(OC)cc2)cc1`, for which the results for the Change with Cricetinae gen. sp. [1] and with Cricetinae gen. sp. [2] were -64% and -34%, respectively.
`COc1ccc([C@@H]2[C@@H](CCCc3ccccc3)C(=O)N2c2ccc(F)cc2)cc1`: the results for the Change with Cricetinae gen. sp. [1] and in the test with Cricetinae gen. sp. [2] were -95% and -38%, respectively.
The like results for `COc1ccc([C@@H]2[C@@H](CCCc3ccccc3)C(=O)N2C23C[C@H]4C[C@@H](C2)C[C@@H](C3)C4)cc1` were, in that order, 0% and 0%.
The matching figures for `COc1ccc([C@@H]2[C@@H](CCCc3ccccc3)C(=O)N2c2c(OC)cc(OC)cc2OC)cc1`: 0% and 0%.
As to `COc1ccc([C@@H]2[C@H](CCCCCCc3ccccc3)C(=O)N2c2ccc(OC)cc2)cc1`, the Change in the test with Cricetinae gen. sp. [1] is on record as 0%; with Cricetinae gen. sp. [2] it was -29%.
Turning to `COc1ccc([C@@H]2[C@H](CCCc3ccccc3)C(=O)N2c2ccc(OC)cc2)cc1`, the Change in the test with Cricetinae gen. sp. [1] is given as -95%; in the test with Cricetinae gen. sp. [2], -45%.
With `C=CCN1C(=O)[C@H](CCCc2ccccc2)[C@H]1c1ccc(OC)cc1`, the Change with Cricetinae gen. sp. [1] and with Cricetinae gen. sp. [2] was 0% in each case.
Turning to `COc1ccc([C@@H]2[C@H](C)C(=O)N2c2ccc(OC)cc2)cc1`, the Change in the test with Cricetinae gen. sp. [1] and in the test on Cricetinae gen. sp. [2] was 0% in each case.
For `COc1ccc([C@@H]2[C@H](CCCCc3ccccc3)C(=O)N2c2ccc(OC)cc2)cc1`, the Change in the test with Cricetinae gen. sp. [1] is on record as -72%; in the test on Cricetinae gen. sp. [2], -28%.
With `COc1ccc(N2C(=O)[C@H](CCCc3ccccc3)[C@H]2c2ccc(F)cc2)cc1`, the Change in the test on Cricetinae gen. sp. [1] is recorded as 12%; in the test with Cricetinae gen. sp. [2], 0%.
Turning to `COCc1ccc([C@@H]2[C@@H](CCCc3ccccc3)C(=O)N2c2ccc(OC)cc2)cc1`, the values for the Change in the test on Cricetinae gen. sp. [1] and in the test on Cricetinae gen. sp. [2] were -56% and -27%, respectively.
Turning to `COc1ccc([C@@H]2[C@@H](CCCc3ccccc3)C(=O)N2c2ccc(SC)cc2)cc1`, the Change is listed as -70% in the test on Cricetinae gen. sp. [1] and -26% with Cricetinae gen. sp. [2].
Turning to `COc1ccc([C@@H]2[C@@H](CCCc3ccccc3)C(=O)N2c2ccc(C#N)cc2)cc1`, the Change was -74% in the test on Cricetinae gen. sp. [1] and -35% in the test on Cricetinae gen. sp. [2].
`COc1ccc([C@@H]2[C@@H](CCCc3ccccc3)C(=O)N2C(=O)c2ccccc2)cc1`: the Change in the test with Cricetinae gen. sp. [1] was 16%; in the test with Cricetinae gen. sp. [2], 0%.
The like results for `COc1ccc(N2C(=O)[C@H](CCCc3ccccc3)[C@H]2c2ccccc2OC)cc1` were, in that order, 0% and 0%.
In the case of `COc1ccc(N2C(=O)[C@@H](CCCc3ccccc3)[C@H]2c2ccccc2)cc1`, the Change in the test on Cricetinae gen. sp. [1] and in the test with Cricetinae gen. sp. [2] was 0% in each case.
As for `CC[C@]1(CCCc2ccccc2)C(=O)N(c2ccc(OC)cc2)[C@@H]1c1ccccc1`, the Change in the test with Cricetinae gen. sp. [1] is -29%; in the test on Cricetinae gen. sp. [2] it was -12%.
For the molecule `COc1ccc([C@@H]2[C@@H](CCCc3ccccc3)C(=O)N2C(C)C)cc1`, the figures for the Change in the test with Cricetinae gen. sp. [1] and in the test on Cricetinae gen. sp. [2] were -30% and -16%, respectively.
Consider `COc1ccc(N2C(=O)[C@H](CCCc3ccccc3)[C@H]2c2ccc3c(c2)OCO3)cc1`, for which the results for the Change in the test on Cricetinae gen. sp. [1] and with Cricetinae gen. sp. [2] were -19% and 0%, respectively.
As for `COc1ccc([C@@H]2[C@@H](CCCc3ccccc3)C(=O)N2c2cccc(OC)c2)cc1`, the figures for the Change in the test with Cricetinae gen. sp. [1] and with Cricetinae gen. sp. [2] were -91% and -38%, respectively.
For the molecule `COc1ccc([C@@H]2[C@@H](CCCc3ccccc3)C(=O)N2c2ccccc2)cc1`, the results for the Change in the test with Cricetinae gen. sp. [1] and with Cricetinae gen. sp. [2] were -95% and -49%, respectively.
Turning to `COc1ccc([C@H]2N(c3ccc(OC)cc3)C(=O)[C@@]2(C)CCCc2ccccc2)cc1`, the figures for the Change with Cricetinae gen. sp. [1] and in the test on Cricetinae gen. sp. [2] were -56% and 0%, respectively.
In the case of `COc1ccc([C@@H]2[C@@H](CCCc3ccccc3)C(=O)N2c2ccc(C(C)=O)cc2)cc1`, the Change in the test with Cricetinae gen. sp. [1] is -90%; with Cricetinae gen. sp. [2], -40%.

(Values after ChEMBL document CHEMBL1129795, “2-Azetidinone cholesterol absorption inhibitors: structure-activity relationships on the heterocyclic nucleus” (1996).)
